A word on the GI50: it is the concentration giving 50% growth inhibition. High values mean lower sensitivity of the cells, low ones greater sensitivity of the cells.

Data on twelve compounds can be found in ChEMBL document CHEMBL1135537, “Design, synthesis, and biological evaluation of indolequinone phosphoramidate prodrugs targeted to DT-diaphorase” (2002).

Experiment [1] relates to HT-29. Nature of the experiment: Inhibitory concentration that reduces clonogenic survival by 2 log units (99%) 2-hour after drug treatment in HT-29 human colon carcinoma cell line. Type of experiment: functional. Summed up: (§1)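 Clonogenic assay. Exponentially growing cells at 1–1.2 × 10^5 cells/mL in serum-free MEM with 0.02 M HEPES were exposed for 2 h at 37 °C, 5% CO2, to five final concentrations. Ethanol was the vehicle at 1% final, with an ethanol-only control. Cells were then rinsed, plated at 2–3 densities in five replicates and grown 10 days. Crystal-violet-stained colonies of ≥50 cells were counted, and LC99 was read from log surviving fraction versus concentration. Runs were done at least twice and averaged.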

In experiment [2] the test system is HT-29. Nature of the experiment: Growth inhibitory activity against HT-29 human solid tumor cell line using MTT assay. Format: functional. Summed up: (§2)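 MTT assay. Cells were seeded at (1-2) × 10^4 per well and left to attach for 24 h. Compound was taken up in DMSO and serially diluted in medium, keeping final DMSO at 1% or less, then exposed for 72 h. MTT was added for 4–5 h, formazan was dissolved in DMSO, and absorbance was read at 570 nm. GI50 was taken from percent-of-control versus concentration plots; each compound was assayed twice and the results averaged.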
(In general: Tetrazolium assays rely on reduction of a dye to a coloured formazan, in cell work by metabolically active cells.)

A further experiment has as its system MDA-MB-231. Nature of the experiment: Growth inhibitory activity against human MDA-231 cell line using MTT assay. Type of experiment: functional. The essentials:
as §2

A short description of experiment [3]: Selectivity ratio of LC99 of BE to LC99 of HT-29. Format: functional. The essentials:
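Ratio of the BE LC99 to the HT-29 LC99, both from a 2 h clonogenic exposure in serum-free MEM/HEPES with 1% ethanol vehicle. Colonies of ≥50 cells were counted after 10 days, and LC99 was taken from log surviving fraction versus concentration plots.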

A further experiment has as its system PC-3. Nature of the experiment: Growth inhibitory activity against human PC-3 cell line using MTT assay. Format: functional. Summed up:
as §2

The next experiment relates to MIA PaCa-2. Nature of the experiment: Growth inhibitory activity against PaCa-2 human solid tumor cell line using MTT assay. Format: functional. The essentials:
as §2

Experiment [4] deals with NAD(P)H dehydrogenase [quinone] 1 (Homo sapiens) (UniProt P15559). Nature of the experiment: Kinetic parameter Kcat was reported against DT-diaphorase. The essentials: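 Recombinant purified human DTD in Tris buffer (0.05 M, pH 7.6) with dithiothreitol (0.01 mM), NADH (1 mM), cytochrome c (55 μM) and varied indolequinone in DMSO. Run at 25 °C, started with enzyme, in triplicate. Cytochrome c reduction was followed at 550 nm, with no-enzyme background rates. kcat came from Hanes plots of initial linear rates (ε 1.85 × 10^4 M-1 cm-1). Values average ≥2 experiments.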

For a further experiment, the system named is A549. Nature of the experiment: Growth inhibitory activity against A549 human solid tumor cell line using MTT assay. Type of experiment: functional. Summed up:
as §2

The subject of the next experiment is UMUC3. Nature of the experiment: Growth inhibitory activity against UMUC3 human solid tumor cell line using MTT assay. Format: functional. The essentials:
as §2

For a further experiment, the system named is BE. The experiment in a line: Inhibitory concentration that reduces clonogenic survival by 2 log units (99%) 2-hour after drug treatment in BE human colon carcinoma cell line. Format: functional. Summed up:
as §1

Another experiment deals with A498. The experiment in a line: Growth inhibitory activity against A498-2LM human solid tumor cell line using MTT assay. Format: functional. Summed up:
as §2

NAD(P)H dehydrogenase [quinone] 1 (Homo sapiens), sequence (P15559 whole entry): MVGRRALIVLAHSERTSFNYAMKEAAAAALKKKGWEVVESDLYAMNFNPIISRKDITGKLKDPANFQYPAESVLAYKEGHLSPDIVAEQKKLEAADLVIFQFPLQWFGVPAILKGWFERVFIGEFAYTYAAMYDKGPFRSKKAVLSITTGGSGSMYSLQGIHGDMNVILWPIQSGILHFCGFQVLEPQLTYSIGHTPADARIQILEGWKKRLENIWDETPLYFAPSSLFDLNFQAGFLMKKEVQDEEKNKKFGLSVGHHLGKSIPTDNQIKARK

`COC1=CC(=O)c2c(c(COC(C)=O)cn2C)C1=O`: the results for the LC99 in the experiment on HT-29 [1] and with BE were 0.54 µM and 5.3 µM, respectively. The GI50 with HT-29 [2] was found to be 3 nM; in the experiment with MDA-MB-231, 250 nM; in the experiment on PC-3 it was 5 nM; in the experiment with MIA PaCa-2, 4 nM; in the experiment on A549, 440 nM; in the experiment with UMUC3, 7 nM. Further, the GI50 with A498 was determined as 37 nM. In addition, the Selectivity in experiment [3] is 10. The k cat in [4] is 4 s⁻¹.
Regarding `COC1=CC(=O)c2c(cc(COC(C)=O)n2C)C1=O`, the LC99 with HT-29 [1] and in the experiment on BE was above 100 µM throughout. Further, the GI50 in the experiment with HT-29 [2] was 34000 nM; with MDA-MB-231 it was above 38000 nM; with PC-3, above 38000 nM; in the experiment with MIA PaCa-2, 35000 nM; in the experiment on A549 it was 26000 nM; in the experiment with UMUC3 it was 9600 nM. The GI50 in the experiment with A498 was found to be 34000 nM. For the same compound, the k cat in [4] amounted to 30 s⁻¹.
Consider `COC1=CC(=O)c2c(c(COP(N)(=O)N3CCOCC3)cn2C)C1=O` (stereo unspecified), for which the LC99 in the experiment on HT-29 [1] and with BE was above 100 µM each time. In addition, the GI50 with HT-29 [2] is 7700 nM; in the experiment with MDA-MB-231 it was 9300 nM; in the experiment on PC-3, 15000 nM; in the experiment on MIA PaCa-2, 9800 nM; in the experiment with A549, 12000 nM; in the experiment with UMUC3 it was 8200 nM. Also, in the experiment with A498, growth was halved (GI50) at 1200 nM.
On to `COC1=CC(=O)c2c(cc(COP(N)(=O)N(CCCl)CCCl)n2C)C1=O` (stereo unspecified), for which the results for the LC99 with HT-29 [1] and with BE were 0.11 µM and 7.6 µM, respectively. Besides, the GI50 turned out to be 210 nM in the experiment with HT-29 [2]; 870 nM with MDA-MB-231; 260 nM in the experiment with PC-3; 31 nM in the experiment with MIA PaCa-2; 22 nM with A549; 10 nM in the experiment on UMUC3. Further, in the experiment on A498, halving of growth (GI50) required 980 nM. In experiment [3], the Selectivity was 69. Also, in experiment [4], the k cat stood at 2.6 s⁻¹.
As for `COC1=CC(=O)c2c(cc(COP(N)(=O)N3CCOCC3)n2C)C1=O` (stereo unspecified), the LC99 in the experiment with HT-29 [1] and with BE was above 100 µM each time. The GI50 in the experiment with HT-29 [2] amounted to 15000 nM; in the experiment on MDA-MB-231, 13000 nM; in the experiment with PC-3, 14000 nM; in the experiment on MIA PaCa-2, 10000 nM; in the experiment on A549, 45000 nM; with UMUC3, 10000 nM. The compound further showed a GI50 in the experiment with A498 of 12000 nM. Moreover, the k cat in experiment [4] amounted to 4.9 s⁻¹.
For the compound `COC1=CC(=O)c2c(cc(CO)n2C)C1=O`, the k cat in [4] stood at 77 s⁻¹.
In turn, `COC1=CC(=O)c2c(c(CO)cn2C)C1=O` displayed a k cat in experiment [4] of 136 s⁻¹.
For `COC1=CC(=O)c2c(c(COP(=O)(N(C)CCBr)N(C)CCBr)cn2C)C1=O`, the LC99 is 0.07 µM in the experiment on HT-29 [1] and 0.14 µM in the experiment with BE. For the same compound, the GI50 was 65 nM in the experiment on HT-29 [2]; 40 nM in the experiment on MDA-MB-231; 66 nM with PC-3; 25 nM in the experiment on MIA PaCa-2; 23 nM in the experiment with A549; 2 nM in the experiment on UMUC3. Also, the GI50 with A498 is 340 nM. For the same compound, the Selectivity in experiment [3] came to 2.
`COC1=CC(=O)c2c(cc(COP(=O)(N(C)CCBr)N(C)CCBr)n2C)C1=O`: the LC99 was found to be 0.35 µM in the experiment on HT-29 [1] and 2 µM with BE. In addition, the GI50 in the experiment on HT-29 [2] amounted to 200 nM; in the experiment with MDA-MB-231, 840 nM; with PC-3, 940 nM; with MIA PaCa-2, 8 nM; with A549 it was 1700 nM; in the experiment on UMUC3, 17 nM. In the experiment with A498, this compound displayed a GI50 of 2300 nM. Besides, the Selectivity in experiment [3] was 6. This compound also registered a k cat in [4] of 1.28 s⁻¹.
Take `CC1=CC(=O)c2ccccc2C1=O`: the k cat in [4] was determined as 960 s⁻¹.
In the case of `COC1=CC(=O)c2c(c(COP(N)(=O)N(CCBr)CCBr)cn2C)C1=O` (stereo unspecified), the LC99 worked out at 0.24 µM with HT-29 [1] and 0.47 µM in the experiment on BE. Besides, the GI50 in the experiment on HT-29 [2] was 240 nM; with MDA-MB-231 it was 190 nM; in the experiment with PC-3 it was 650 nM; with MIA PaCa-2, 220 nM; in the experiment with A549, 400 nM; in the experiment on UMUC3, 10 nM. The same compound came in with a GI50 with A498 of 1000 nM. Moreover, in experiment [3], the Selectivity came to 2.
`COC1=CC(=O)c2c(cc(COP(N)(=O)N(CCBr)CCBr)n2C)C1=O` (stereo unspecified): the values for the LC99 in the experiment on HT-29 [1] and in the experiment with BE were 0.077 µM and 4.2 µM, respectively. The GI50 stood at 61 nM in the experiment with HT-29 [2]; 1600 nM in the experiment with MDA-MB-231; 490 nM with PC-3; 15 nM with MIA PaCa-2; 3 nM with A549; 2 nM in the experiment with UMUC3. This compound also displayed a GI50 with A498 of 200 nM. Also, the Selectivity in [3] came to 65. The k cat in experiment [4] was determined as 1.6 s⁻¹.
